# Granule exo inh: lytic granule exocytosis inhibition | inhibition, % at 10 µM | actives 0.66% (n = 360,000) | TALL-104 LAMP-1 surface exposure, flow cytometry; cells stimulated with thapsigargin and PMA;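 active = inhibition above about 55%, limit read from the data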
# MC4R barr agon: human MC4R agonism via beta-arrestin | P32245 | U2OS MC4R beta-arrestin complementation, luminescence; percent of melanotan II response, DMSO zero | activation, % at 8.9 µM | actives 0.98% (n = 360,000) | AID 540308;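 active = activation above a per-plate cutoff, the mean activation of sample wells on that plate plus 3 SD, cut at about 8% in these data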
# Target sequence (P32245 whole entry, looked up): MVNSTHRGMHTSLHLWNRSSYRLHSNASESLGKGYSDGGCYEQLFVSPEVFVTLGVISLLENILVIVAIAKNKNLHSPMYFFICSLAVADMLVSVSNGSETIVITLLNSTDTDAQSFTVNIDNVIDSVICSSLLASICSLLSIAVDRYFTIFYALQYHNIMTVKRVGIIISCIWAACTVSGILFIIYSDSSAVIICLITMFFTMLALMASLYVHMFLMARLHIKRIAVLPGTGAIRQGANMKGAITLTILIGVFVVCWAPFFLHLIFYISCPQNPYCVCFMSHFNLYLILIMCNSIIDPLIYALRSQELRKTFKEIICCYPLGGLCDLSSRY
# MC4R antag cAMP: human MC4R antagonism in cAMP assay | actives 0.48% (n = 360,000) | MC4R-expressing cells, MTII-stimulated cAMP, LANCE TR-FRET | inhibition, % at 6.5 µM;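 active = inhibition above its plate's cutoff, the mean of tested wells on that plate plus 3 SD, cut at about 29% in these data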;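 note: 0% = Melanotan II alone and 100% = Melanotan II plus saturating MCL0020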
#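 System: U2OS cells stably expressing human melanocortin 4 receptor (MC4R). Reagent: Melanotan II challenge after compound preincubation. Doses: 6.5 µM. Times: 30-min compound, 1-h challenge, 1-h detection, room temperature. Measured by: TR-FRET with Eu-cAMP and labeled anti-cAMP, 671 nm. Replicates: singlicate.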
# EBI2 antag: blocks human EBI2 receptor beta-arrestin signaling | P32249 | EBI2 beta-arrestin recruitment, luminescence, 7a,25-OHC stimulated | inhibition, % at 5 µM | actives 0.81% (n = 360,000); in the data active = inhibition above about 38%;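 note: enzyme fragment complementation signal reports receptor beta-arrestin coupling in cells; 0% = agonist plus DMSO wells and 100% = wells without agonist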
# Myeloid diff MLP: compounds promoting myeloid differentiation | calls only at 10 µM | actives 1% (n = 360,000) | ER-HoxA9 myeloid progenitors, lysozyme-GFP differentiation, flow cytometry;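 active = normalized GFP-positive differentiation at or above the plate's own cutoff, the solvent-only control mean plus 3 SD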;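 note: cells exposed to compound for four days before flow analysis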
# cAMP nonselect: U2OS forskolin cAMP inhibition counter-screen. shares compounds with MC4R antag cAMP. parental U2OS, LANCE TR-FRET. inhibition, % at 6.5 µM. actives 26% (n = 1,600). AID 602193;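 active = mean inhibition over triplicates above the low-control well mean plus 3 SD, set per campaign, cut at about 13% in these data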;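 note: signal is single emission at 671 nm which falls as cellular cAMP rises; 0% = forskolin-stimulated wells and 100% = buffer without forskolin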
# MC4R cAMP antag: human MC4R cAMP antagonism confirmation | shares compounds with MC4R antag cAMP | MC4R-expressing cells, MTII-stimulated cAMP, TR-FRET | inhibition, % at 6.5 µM | actives 27% (n = 1,600) | AID 602195; in the data active = inhibition above about 29%;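 note: 0% = agonist stimulated wells alone and 100% = agonist stimulated wells plus saturating reference antagonist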
# * marks the source's active call; other numbers are inactive results; i = inactive; . = no result shown. Most compounds without a hit are left out; they make up all but 3.7% or so of the library.
SMILES,Granule exo inh,MC4R barr agon,MC4R antag cAMP,EBI2 antag,Myeloid diff MLP,cAMP nonselect,MC4R cAMP antag
CC(=O)c1cccc(S(=O)(=O)N2CCC(C(=O)OC3CCOC3=O)CC2)c1 (centres undefined),9.3,-1.0,40.4*,-9.4,i,19.0*,56.7*
CCOC(=O)C1=C(C)N=c2s/c(=C\c3ccc(OC(C)=O)c(OCC)c3)c(=O)n2C1/C=C/c1ccccc1 (centres undefined),-0.9,-1.7,3.5,2.0,i,.,.
NS(=O)(=O)c1ccc(NS(=O)(=O)c2ccc3c(c2)OCCO3)cc1,-5.7,-1.4,29.7*,3.1,i,-4.5,-10.3
O=C(COC(=O)[C@H](Cc1ccccc1)NC(=O)c1ccco1)NC(c1ccccc1)c1ccccc1,4.2,-0.5,31.9*,4.7,i,19.8*,36.0*
CC(OC(=O)CCC1CCCCC1)C(=O)Nc1ccc(S(N)(=O)=O)cc1 (centres undefined),4.1,-1.9,-0.1,2.8,i,.,.
C[C@H](CO)N1C[C@H](C)[C@@H](CN(C)C(=O)Nc2ccc(C(F)(F)F)cc2)Oc2ccc(NC(=O)Nc3ccc(C(F)(F)F)cc3)cc2C1=O,33.8,-1.7,6.5,-4.9,i,.,.
C=CCSc1nc2sc(C)c(C)c2c(=O)n1CC=C,4.1,2.2,-2.8,-2.6,i,.,.
CCN(CCn1cccn1)Cc1nc(Cc2cccc(F)c2)no1,1.0,-2.3,13.1,-5.5,i,.,.
O=C(COC(=O)/C=C/c1cccc(Br)c1)NC1CCCCC1,15.9,-1.2,3.0,3.3,i,.,.
S=C(N/N=C/c1cccc2ccccc12)Nc1cccc(Cl)c1,-23.7,0.5,2.9,10.1,i,.,.
Cc1ccc2c(c1)C(=C(C#N)C#N)C(=O)N2CCN1CCOCC1,-5.2,-0.7,8.9,-4.5,i,.,.
CC(C)N1CCC(C)(C(=O)Nc2ccccc2Oc2ccccc2)C1 (centres undefined),8.4,-1.7,7.0,-6.1,i,.,.
COc1ccc(C(NC(=O)c2c(F)c(F)c(F)c(F)c2F)c2ccccc2)cc1 (centres undefined),4.3,0.3,72.2*,-12.7,i,56.9*,87.9*
Cc1ccc(C)n1-c1ccc(-c2nnc3n2CCCCC3)s1,3.8,0.0,38.9*,-5.1,i,17.2*,33.3*
CSCCC(NC(=O)c1ccc([N+](=O)[O-])cc1Cl)C(=O)OCC(=O)NCCCc1ccccc1 (centres undefined),34.6,6.7,37.1*,-12.0,i,16.4*,37.1*
COc1cc(C(=O)Nc2c(C)cc(C)cc2C)c(Br)c(OC)c1OC,-3.0,-0.8,13.6,-0.7,i,.,.
O=C(COC(=O)c1cnc(Cl)c(Cl)c1)NCCC1=CCCCC1,-6.6,-2.4,37.9*,0.0,i,27.6*,35.7*
COc1ccc(-c2noc(N3CCC(C(=O)Nc4cc(OC)c(OC)c(OC)c4)CC3)n2)cc1,2.3,-0.8,14.8,-3.6,i,.,.
Cc1ccc2nc(-c3ccc(NC(=O)C(C)Sc4nncs4)cc3)sc2c1 (centres undefined),42.4,3.3,43.1*,35.2,i,1.9,18.3
O=C1NC(Cc2ccc(O)cc2)c2nc3cc(F)c(F)cc3c(=O)n2-c2cc3ccccc3cc21 (centres undefined),-0.4,2.3,21.3,5.9,i,.,.
O=C(COC(=O)c1cnc(Cl)c(Cl)c1)NC1CCCC1,26.3,-1.0,29.4*,-13.8,i,22.1*,32.6*
Cc1ccc(S(=O)(=O)N2CCC(C(=O)OC3CCOC3=O)CC2)cc1C (centres undefined),0.3,-4.3,39.6*,-0.5,i,19.2*,41.0*
CN(C)c1ccc(/C=C/c2ccc3ccccc3n2)cc1,21.2,-0.9,4.9,28.3,i,.,.
Nc1cccc(-c2c[nH]c3ncc(-c4cccnc4)cc23)c1,1.4,-0.2,9.0,-14.8,i,.,.
CCCn1cc(SCC(=O)NC2CCCC2)c2ccccc21,-5.4,-3.6,17.9,18.1,i,.,.
SMILES,Granule exo inh,MC4R barr agon,MC4R antag cAMP,EBI2 antag,Myeloid diff MLP,cAMP nonselect,MC4R cAMP antag
COc1ccc(CC(=O)Oc2ccc(C(C)(C)C)cc2)cc1S(=O)(=O)N1CCOCC1,-3.0,-3.1,31.9*,-8.9,i,11.8,14.4
CCN(c1ccccc1)S(=O)(=O)c1cc(C(=O)OC2CCOC2=O)ccc1C (centres undefined),-1.4,-2.9,39.9*,-3.8,i,23.5*,37.1*
O=C(Cc1coc2ccc3ccccc3c12)N1CCN(c2ncccn2)CC1,-0.9,-1.0,2.2,14.5,i,.,.
CC(=O)N1N=C(c2ccncc2)CC1c1ccccc1O (centres undefined),-0.7,-2.1,6.6,1.9,i,.,.
CC1CC(=O)C2=C(C1)Nc1ccccc1N=C2 (centres undefined),0.8,-2.1,0.6,-2.5,i,.,.
CCOc1c(O)ccc(C2NC(=O)NC(C)=C2C(=O)OC)c1[N+](=O)[O-] (centres undefined),-0.2,-3.2,30.1*,6.9,i,-4.5,-10.7
N#Cc1ccsc1NC(=O)c1ccc(Cl)c([N+](=O)[O-])c1,3.0,-0.7,35.6*,-5.1,i,9.6,10.6
COc1ccc(NC(=O)CNC(=O)c2ccc([N+](=O)[O-])cc2)cc1,-3.8,-1.9,-1.3,-2.4,i,.,.
Cn1c(SCC(=O)c2ccccc2)nnc1-c1ccncc1,-4.2,-1.7,10.7,9.3,i,.,.
CC(Oc1ccccc1)C(=O)N=C1SC2CS(=O)(=O)CC2N1c1cccc(F)c1 (centres undefined),-0.9,-3.2,4.6,-8.0,i,.,.
Cc1ccc(/C=C/C(=O)CCC(=O)O)cc1,0.6,-1.8,2.7,8.0,i,.,.
CCCOc1ccc(/C(O)=C2\C(=O)C(=O)N(c3ccccn3)C2c2ccccc2F)cc1C (centres undefined),-3.4,2.6,42.4*,-13.9,i,33.5*,20.5
CCOC(=O)CCC(NC(=O)c1ccccc1C(=O)NC(CCC(=O)OCC)C(=O)OCC)C(=O)OCC (centres undefined),3.3,0.4,28.6*,0.4,i,6.4,3.5
Cc1[nH]n(-c2nc(-c3ccccc3F)cc(=O)[nH]2)c(=O)c1CCO,1.2,-3.3,4.8,-6.3,i,.,.
COc1ccc(N2CCN(C(=O)c3ccc(COc4ccc5c(C)cc(=O)oc5c4)cc3)CC2)cc1,1.5,-2.5,31.1*,12.6,i,-4.6,-5.2
O=C(COC(=O)[C@H](Cc1ccccc1)NC(=O)c1cccs1)NC1CCCCC1,1.6,-1.5,36.9*,-1.7,i,7.8,10.0
CC(=O)Nc1cccc(NC(=O)CSc2ncc(C(=O)Nc3ccccc3)c(=O)n2C)c1,0.7,-3.8,29.6*,15.6,i,-0.3,20.2
